# Assay results of several laboratories.
# Lines come from different studies, so protocols differ.
# RXFP3: Relaxin-3 receptor 1 (RXFP3, Homo sapiens, UniProt Q9NSD7)
# BRAF: Serine/threonine-protein kinase B-raf (BRAF, Homo sapiens, UniProt P15056)
# SMUG1: SMUG1 (Homo sapiens, UniProt Q53HV7)
# EGFR L858R/T790M: Epidermal growth factor receptor (EGFR, Homo sapiens, UniProt P00533, L858R/T790M)
# Delta-aminolevulinic acid dehydratase C162A/K59N: Delta-aminolevulinic acid dehydratase (Homo sapiens, UniProt P13716, C162A/K59N)
# BACE1: Beta-secretase 1 (BACE1, Homo sapiens, UniProt P56817)
# ELANE: Neutrophil elastase (ELANE, Homo sapiens, UniProt P08246)
Structure (SMILES),target,read-out,mode,method,pH,setting,IC50 [nM]
O=C(Nc1ccc(-c2nc(-c3ccccc3)no2)cc1)C1CC(=O)N(Cc2cccnc2)C1 (centres unmarked),RXFP3,cAMP,antagonist,TR-FRET,,,7690
Nc1ncc(-c2nc(N3CCOCC3)nc(N3[C@@H]4CC[C@H]3COC4)n2)c(C(F)F)n1,"Serine/threonine-protein kinase mTOR (MTOR, Homo sapiens, UniProt P42345)",ligand displacement,,TR-FRET,,,21.3
Nc1cccc(-c2cc3c(Oc4cccc(O)c4)ncnc3[nH]2)c1,BRAF,cell-free assay,inhibitor,,,,832
COc1cc(NC(=O)N2CCC(n3c(=O)[nH]c4c(Br)cccc43)CC2)ccc1Cl,SMUG1,enzyme activity,inhibitor,,,,> 100000
C=C(Cl)C(=O)Nc1cc(Nc2nc(N3CCOCC3)c3sccc3n2)c(OC)cc1N(C)CCN(C)C,EGFR L858R/T790M,enzyme activity,inhibitor,ELISA,,,63
NC(=O)N/N=C/c1ccc([N+](=O)[O-])o1,Delta-aminolevulinic acid dehydratase C162A/K59N,enzyme activity,inhibitor,absorbance,pH 8,with preincubation,2100
COc1ccc(-c2coc3cc(O)c(CC=C(C)C)c(O)c3c2=O)c(O)c1,BACE1,enzyme activity,inhibitor,,,,42000
Cc1ccc(COc2ccc3c(c2)NC(=C(C#N)C(=O)c2ccc(Cl)cc2Cl)NC3=O)cc1,"Cytoplasmic dynein 2 heavy chain 1 (DYNC2H1, Homo sapiens, UniProt Q8NCM8)",ATPase activity,inhibitor,,,,11000
C=CC(=O)Nc1cc(Nc2nccc(-c3cn(C4CC4)c4ccccc34)n2)c(OC)cc1N(C)CCN(C)C,"Epidermal growth factor receptor (EGFR, Homo sapiens, UniProt P00533, L747S)",enzyme activity,inhibitor,TR-FRET,,,3.09
CC(C)(C)n1nc(-c2cnc3cc(OC4CC4)ccc3c2)c(C(N)=O)c1N,BRAF,cell-free assay,,,,,> 10000
CC[C@@H](C(=O)Nc1ccc(C(N)=O)c(F)c1)n1cc(OC)c(-c2cc(Cl)ccc2-n2cc(C(F)(F)F)nn2)cc1=O,"Tissue-type plasminogen activator (PLAT, Homo sapiens, UniProt P00750)",enzyme activity,inhibitor,,,,> 10000
CN1CCN(c2ccc(Nc3ncc4cc(C#N)c(=O)n(C5CCCC5)c4n3)cc2)CC1,"Ephrin type-B receptor 2 (EPHB2, Homo sapiens, UniProt P29323)",enzyme activity,inhibitor,,,,86.8
Nc1ncc2c(n1)-c1c([nH]c3ccc(-c4ccc(F)cc4)cc13)CCC2,"Non-receptor tyrosine-protein kinase TYK2, JH2 (TYK2, Homo sapiens, UniProt P29597)",target engagement in cells,,BRET,,,> 10000
CC(C)C[C@H](NC(=O)[C@H](Cc1ccccc1)NC(=O)[C@@H](N)Cc1ccc(O)cc1)C(=O)N[C@@H](Cc1ccccc1)C(=O)N[C@@H](CCCNC(=N)N)C(=O)N1CCC[C@H]1C(=O)N[C@@H](CCCNC(=N)N)C(=O)N[C@@H](CC(N)=O)C(N)=O,"Neuromedin-U receptor 2 (Mus musculus, UniProt Q8BZ39)",ligand displacement,,radioligand,,,0.0912
Cc1cccc(C(=O)n2ncc(=O)c3ccccc32)c1,ELANE,enzyme activity,inhibitor,fluorescence,,,56
CC(=O)N[C@H]1CSSC[C@@H](C(=O)N[C@H](Cc2c[nH]c3ccccc23)C(N)=O)NC(=O)[C@@H](Cc2ccccc2)NC(=O)[C@H](CCCNC(=N)N)NC1=O,"Melanocortin receptor 3 (MC3R, Homo sapiens, UniProt P41968)",ligand displacement,,radioligand,,,> 5000
Cc1ncsc1-c1ccc(CNC(=O)[C@@H]2C[C@@H](O)CN2C(=O)[C@@H](NC(=O)C2(F)CC2)C(C)(C)C)c(OCCOCCOCCN2CCN(c3cc(-c4ccccc4O)nnc3N)CC2)c1,"SWI/SNF-related matrix-associated actin-dependent regulator of chromatin subfamily A member 2, bromodomain (SMARCA2, Homo sapiens, UniProt P51531)",ligand displacement,,TR-FRET,,,2400
Cc1cccc(C(=O)n2nc(Cl)c(=O)c3ccccc32)c1,ELANE,enzyme activity,inhibitor,fluorescence,,,970
NS(=O)(=O)c1cc2c(cc1C(F)(F)F)NC(Cc1ccccc1)NS2(=O)=O (centres unmarked),Delta-aminolevulinic acid dehydratase C162A/K59N,enzyme activity,inhibitor,absorbance,pH 8,with preincubation,130000
Cc1ccc(C(=O)Nc2ccc(Oc3cc4cnn(C)c4cc3-c3cn[nH]c3)c(F)c2)c(=O)n1-c1ccc(F)cc1,"Proto-oncogene tyrosine-protein kinase ROS (ROS1, Homo sapiens, UniProt P08922)",phosphorylation in cells,inhibitor,western blot,,,170
O=C(Nc1ccc(Cl)c(Cl)c1)N1CCC(n2c(=O)[nH]c3c(Br)cccc32)CC1,SMUG1,enzyme activity,inhibitor,,,,> 100000
O=C(N/N=C/CN1CCCCC1)Nc1cc2c(Nc3ccc(F)c(Cl)c3)ncnc2cc1O[C@H]1CCOC1,EGFR L858R/T790M,enzyme activity,inhibitor,,,,8.6
O=C(Nc1ccn(Cc2ccc(O)cc2C(F)(F)F)n1)c1c(F)cccc1F,"Transient receptor potential cation channel subfamily V member 4 (TRPV4, Homo sapiens, UniProt Q9HBA0)",ion current,inhibitor,,,,> 10000
CCCS(=O)(=O)Nc1ccc(F)c(C(=O)c2c[nH]c3ncc(-c4ccc(CNC(=O)COCC(=O)NCc5ccc(-c6cnc7[nH]cc(C(=O)c8c(F)ccc(NS(=O)(=O)CCC)c8F)c7c6)cc5)cc4)cc23)c1F,"Serine/threonine-protein kinase B-raf (BRAF, Homo sapiens, UniProt P15056, V600E)",enzyme activity,inhibitor,ELISA,,,~56
CNc1nc(C)nc(N[C@H]2CCC[C@@H](C(=O)NCc3ccc(C#N)cc3C(F)(F)F)C2)n1,"Bifunctional epoxide hydrolase 2 (Ephx2, Mus musculus, UniProt P34914)",enzyme activity,inhibitor,,,,4
NCCCC[C@H](NC(=O)[C@@H]1CCCN1C(=O)[C@@H]1CSSC[C@H](NC(=O)CNC(=O)CNC(=O)CN)C(=O)N[C@@H](Cc2ccc(O)cc2)C(=O)N[C@@H](Cc2ccccc2)C(=O)N[C@@H](CCC(N)=O)C(=O)N[C@@H](CC(N)=O)C(=O)N1)C(=O)NCC(N)=O,"Vasopressin V2 receptor (AVPR2, Homo sapiens, UniProt P30518)",ligand displacement,,radioligand,,cell membranes,9600
O=Cc1cc(Br)cc(Br)c1O,Delta-aminolevulinic acid dehydratase C162A/K59N,enzyme activity,inhibitor,absorbance,pH 8,with preincubation,22000
CCCCn1c(Sc2ccc(Cl)cc2Cl)nc2c(N)ncnc21,"Endoplasmin (HSP90B1, Canis lupus familiaris, UniProt P41148)",ligand displacement,,FP,,,800
O=C(Nc1ccc(-c2nc(-c3ccc(C(F)(F)F)cc3)no2)cc1)C1CC(=O)N(Cc2cccnc2)C1 (centres unmarked),RXFP3,cAMP,antagonist,TR-FRET,,,2170
CC(C)=CCCC(C)=CCc1c(O)cc(O)c2c(=O)c(-c3ccc(O)cc3O)coc12,BACE1,enzyme activity,inhibitor,,,,45000
COc1ccc2c(Oc3ccc4c(C(=O)Nc5ccccc5N)cccc4c3)ccnc2c1,"Mitogen-activated protein kinase 8 (MAPK8, Homo sapiens, UniProt P45983)",enzyme activity,inhibitor,,,,> 500
O=C(Nc1ccc(-c2nc(-c3ccc(Cl)cc3)no2)cc1)C1CC(=O)N(Cc2cccnc2)C1 (centres unmarked),RXFP3,cAMP,antagonist,TR-FRET,,,1490
